Assay results published in ChEMBL document CHEMBL4689842, “EUbOPEN Chemogenomics Library wave 1” (2021).
Values joined by “and” are separate entries in the source; they are usually repeats but may differ in a detail not shown here. Identical values can stand only once.

Test system: Fibroblast
Test: Multiplex assay against human fibroblast
Assay type: toxicity, cell-based
How it was run: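 On a CQ1 microscope at 37°C and 5% CO2, live cells were imaged after compound addition. They had been stained at seeding with Hoechst33342, BioTracker Green Microtubule Cytoskeleton Dye, MitoTracker Red and Annexin V Alexa Fluor 680. CellPathfinder machine-learning gating assigned cells to Hoechst high-intensity objects or normal cells, normal cells to healthy, pyknosed or fragmented nuclei, and pyknosed cells to mitotic or apoptotic. Tubulin, mitochondrial-mass and membrane-permeability phenotypes are per cents of healthy-nucleus cells.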

[1] = 12 h, 1 µM, compound concentration 1 uM, replicate 1
[2] = 12 h, 1 µM, compound concentration 1 uM, replicate 2
[3] = 12 h, 10 µM, compound concentration 10 uM, replicate 1
[4] = 12 h, 10 µM, compound concentration 10 uM, replicate 2
[5] = 24 h, 1 µM, compound concentration 1 uM, replicate 1
[6] = 24 h, 1 µM, compound concentration 1 uM, replicate 2
[7] = 24 h, 10 µM, compound concentration 10 uM, replicate 1
[8] = 24 h, 10 µM, compound concentration 10 uM, replicate 2
[9] = 48 h, 1 µM, compound concentration 1 uM, replicate 1
[10] = 48 h, 1 µM, compound concentration 1 uM, replicate 2
[11] = 48 h, 10 µM, compound concentration 10 uM, replicate 1
[12] = 48 h, 10 µM, compound concentration 10 uM, replicate 2

O=C1N/C(=N/c2ccccc2F)S/C1=C\c1ccc(C(=O)O)cc1
Population Apoptotic (%) [1]: 68%
Population Fragmented Nuclei (%) [1]: 29%
Population Healthy Nuclei (%) [1]: 37%
Population Hoechst High Intensity Objects (%) [1]: 13%
Population Membrane Permeable-Phenotype (%) [1]: 27%
Population Mitochondria Different-Phenotype (%) [1]: 2%
Population Mitotic Cells (%) [1]: 31%
Population Normal (%) [1]: 86%
Population Pyknosed Nuclei (%) [1]: 32%
Population Tubulin-Different-Phenotype (%) [1]: 19%
Total Cell Count [1]: 112
Population Apoptotic (%) [2]: 0%
Population Fragmented Nuclei (%) [2]: 3%
Population Healthy Nuclei (%) [2]: 92%
Population Hoechst High Intensity Objects (%) [2]: 8%
Population Membrane Permeable-Phenotype (%) [2]: 6%
Population Mitochondria Different-Phenotype (%) [2]: 16%
Population Mitotic Cells (%) [2]: 100%
Population Normal (%) [2]: 91%
Population Pyknosed Nuclei (%) [2]: 3%
Population Tubulin-Different-Phenotype (%) [2]: 24%
Total Cell Count [2]: 66
Population Apoptotic (%) [3]: 67%
Population Fragmented Nuclei (%) [3]: 29%
Population Healthy Nuclei (%) [3]: 51%
Population Hoechst High Intensity Objects (%) [3]: 60%
Population Membrane Permeable-Phenotype (%) [3]: 36%
Population Mitochondria Different-Phenotype (%) [3]: 6%
Population Mitotic Cells (%) [3]: 32%
Population Normal (%) [3]: 39%
Population Pyknosed Nuclei (%) [3]: 19%
Population Tubulin-Different-Phenotype (%) [3]: 51%
Total Cell Count [3]: 406
Population Apoptotic (%) [4]: 44%
Population Fragmented Nuclei (%) [4]: 4%
Population Healthy Nuclei (%) [4]: 81%
Population Hoechst High Intensity Objects (%) [4]: 8%
Population Membrane Permeable-Phenotype (%) [4]: 1%
Population Mitochondria Different-Phenotype (%) [4]: 9%
Population Mitotic Cells (%) [4]: 55%
Population Normal (%) [4]: 91%
Population Pyknosed Nuclei (%) [4]: 14%
Population Tubulin-Different-Phenotype (%) [4]: 9%
Total Cell Count [4]: 59
Population Apoptotic (%) [5]: 55%
Population Fragmented Nuclei (%) [5]: 26%
Population Healthy Nuclei (%) [5]: 47%
Population Hoechst High Intensity Objects (%) [5]: 14%
Population Membrane Permeable-Phenotype (%) [5]: 36%
Population Mitochondria Different-Phenotype (%) [5]: 5%
Population Mitotic Cells (%) [5]: 45%
Population Normal (%) [5]: 85%
Population Pyknosed Nuclei (%) [5]: 26%
Population Tubulin-Different-Phenotype (%) [5]: 41%
Total Cell Count [5]: 89
Population Apoptotic (%) [6]: 0%
Population Fragmented Nuclei (%) [6]: 7%
Population Healthy Nuclei (%) [6]: 85%
Population Hoechst High Intensity Objects (%) [6]: 5%
Population Membrane Permeable-Phenotype (%) [6]: 5%
Population Mitochondria Different-Phenotype (%) [6]: 10%
Population Mitotic Cells (%) [6]: 100%
Population Normal (%) [6]: 94%
Population Pyknosed Nuclei (%) [6]: 7%
Population Tubulin-Different-Phenotype (%) [6]: 23%
Total Cell Count [6]: 69
Population Apoptotic (%) [7]: 65%
Population Fragmented Nuclei (%) [7]: 18%
Population Healthy Nuclei (%) [7]: 63%
Population Hoechst High Intensity Objects (%) [7]: 20%
Population Membrane Permeable-Phenotype (%) [7]: 29%
Population Mitochondria Different-Phenotype (%) [7]: 5%
Population Mitotic Cells (%) [7]: 34%
Population Normal (%) [7]: 79%
Population Pyknosed Nuclei (%) [7]: 18%
Population Tubulin-Different-Phenotype (%) [7]: 33%
Total Cell Count [7]: 181
Population Apoptotic (%) [8]: 60%
Population Fragmented Nuclei (%) [8]: 5%
Population Healthy Nuclei (%) [8]: 88%
Population Hoechst High Intensity Objects (%) [8]: 5%
Population Membrane Permeable-Phenotype (%) [8]: 2%
Population Mitochondria Different-Phenotype (%) [8]: 6%
Population Mitotic Cells (%) [8]: 40%
Population Normal (%) [8]: 94%
Population Pyknosed Nuclei (%) [8]: 5%
Population Tubulin-Different-Phenotype (%) [8]: 16%
Total Cell Count [8]: 73
Population Apoptotic (%) [9]: 52%
Population Fragmented Nuclei (%) [9]: 35%
Population Healthy Nuclei (%) [9]: 46%
Population Hoechst High Intensity Objects (%) [9]: 19%
Population Membrane Permeable-Phenotype (%) [9]: 20%
Population Mitochondria Different-Phenotype (%) [9]: 0%
Population Mitotic Cells (%) [9]: 47%
Population Normal (%) [9]: 80%
Population Pyknosed Nuclei (%) [9]: 17%
Population Tubulin-Different-Phenotype (%) [9]: 20%
Total Cell Count [9]: 118
Population Apoptotic (%) [10]: 50%
Population Fragmented Nuclei (%) [10]: 26%
Population Healthy Nuclei (%) [10]: 71%
Population Hoechst High Intensity Objects (%) [10]: 30%
Population Membrane Permeable-Phenotype (%) [10]: 18%
Population Mitochondria Different-Phenotype (%) [10]: 3%
Population Mitotic Cells (%) [10]: 50%
Population Normal (%) [10]: 69%
Population Pyknosed Nuclei (%) [10]: 1%
Population Tubulin-Different-Phenotype (%) [10]: 33%
Total Cell Count [10]: 161
Population Apoptotic (%) [11]: 53%
Population Fragmented Nuclei (%) [11]: 43%
Population Healthy Nuclei (%) [11]: 47%
Population Hoechst High Intensity Objects (%) [11]: 56%
Population Membrane Permeable-Phenotype (%) [11]: 29%
Population Mitochondria Different-Phenotype (%) [11]: 2%
Population Mitotic Cells (%) [11]: 46%
Population Normal (%) [11]: 43%
Population Pyknosed Nuclei (%) [11]: 9%
Population Tubulin-Different-Phenotype (%) [11]: 36%
Total Cell Count [11]: 370
Population Apoptotic (%) [12]: 40%
Population Fragmented Nuclei (%) [12]: 23%
Population Healthy Nuclei (%) [12]: 69%
Population Hoechst High Intensity Objects (%) [12]: 15%
Population Membrane Permeable-Phenotype (%) [12]: 16%
Population Mitochondria Different-Phenotype (%) [12]: 0%
Population Mitotic Cells (%) [12]: 60%
Population Normal (%) [12]: 84%
Population Pyknosed Nuclei (%) [12]: 6%
Population Tubulin-Different-Phenotype (%) [12]: 18%
Total Cell Count [12]: 90

COc1cc(N2CCC(N3CCN(C)CC3)CC2)ccc1Nc1ncnc(Nc2ccccc2S(=O)(=O)C(C)C)n1 [ASP-3026]
Population Apoptotic (%) [3]: 72% and 66%
Population Fragmented Nuclei (%) [3]: 30% and 23%
Population Healthy Nuclei (%) [3]: 55% and 60%
Population Hoechst High Intensity Objects (%) [3]: 14% and 18%
Population Membrane Permeable-Phenotype (%) [3]: 11% and 9%
Population Mitochondria Different-Phenotype (%) [3]: 6% and 7%
Population Mitotic Cells (%) [3]: 27% and 33%
Population Normal (%) [3]: 85% and 81%
Population Pyknosed Nuclei (%) [3]: 13% and 16%
Total Cell Count [3]: 252 and 249
Population Apoptotic (%) [4]: 80% and 100%
Population Fragmented Nuclei (%) [4]: 66% and 72%
Population Healthy Nuclei (%) [4]: 24% and 21%
Population Hoechst High Intensity Objects (%) [4]: 38% and 53%
Population Membrane Permeable-Phenotype (%) [4]: 8% and 18%
Population Mitochondria Different-Phenotype (%) [4]: 16% and 0%
Population Mitotic Cells (%) [4]: 20% and 0%
Population Normal (%) [4]: 61% and 46%
Population Pyknosed Nuclei (%) [4]: 10% and 5%
Total Cell Count [4]: 81 and 110
Population Apoptotic (%) [7]: 79%
Population Fragmented Nuclei (%) [7]: 38% and 22%
Population Healthy Nuclei (%) [7]: 50% and 63%
Population Hoechst High Intensity Objects (%) [7]: 18% and 16%
Population Membrane Permeable-Phenotype (%) [7]: 15% and 7%
Population Mitochondria Different-Phenotype (%) [7]: 1% and 3%
Population Mitotic Cells (%) [7]: 20%
Population Normal (%) [7]: 81% and 83%
Population Pyknosed Nuclei (%) [7]: 11% and 14%
Total Cell Count [7]: 260 and 264
Population Apoptotic (%) [8]: 50% and 100%
Population Fragmented Nuclei (%) [8]: 76% and 67%
Population Healthy Nuclei (%) [8]: 18% and 28%
Population Hoechst High Intensity Objects (%) [8]: 45% and 53%
Population Membrane Permeable-Phenotype (%) [8]: 14% and 26%
Population Normal (%) [8]: 54% and 46%
Population Pyknosed Nuclei (%) [8]: 5% and 3%
Total Cell Count [8]: 70 and 112
